Screens from PubChem BioAssay.
Mdm2-MdmX inh = inhibitors of human Mdm2-MdmX association, primary screen, cell-based, luminescence, split luciferase, SaOS-2, uHTS. inhibition, % at 8 µM. SaOS-2 split-luciferase Mdm2/MdmX complementation. AID 485346, 2010. hit rate 3% among 330,000;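 active = inhibition of at least 50% at 8 µM in the primary screen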
Target sequence (O15151 whole entry, looked up): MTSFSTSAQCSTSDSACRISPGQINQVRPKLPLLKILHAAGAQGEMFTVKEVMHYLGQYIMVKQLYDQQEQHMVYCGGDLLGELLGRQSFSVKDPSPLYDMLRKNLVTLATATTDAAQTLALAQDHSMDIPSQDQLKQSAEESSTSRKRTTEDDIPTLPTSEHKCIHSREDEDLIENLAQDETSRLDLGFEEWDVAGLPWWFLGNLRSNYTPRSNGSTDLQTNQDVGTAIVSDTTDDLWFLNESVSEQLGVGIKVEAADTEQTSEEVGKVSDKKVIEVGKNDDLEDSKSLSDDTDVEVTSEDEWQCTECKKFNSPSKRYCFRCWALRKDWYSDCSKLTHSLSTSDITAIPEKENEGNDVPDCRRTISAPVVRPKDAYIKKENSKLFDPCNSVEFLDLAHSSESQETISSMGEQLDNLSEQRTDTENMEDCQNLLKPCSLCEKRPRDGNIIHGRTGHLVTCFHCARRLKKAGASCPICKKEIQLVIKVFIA
Target sequence (Q00987 whole entry, looked up): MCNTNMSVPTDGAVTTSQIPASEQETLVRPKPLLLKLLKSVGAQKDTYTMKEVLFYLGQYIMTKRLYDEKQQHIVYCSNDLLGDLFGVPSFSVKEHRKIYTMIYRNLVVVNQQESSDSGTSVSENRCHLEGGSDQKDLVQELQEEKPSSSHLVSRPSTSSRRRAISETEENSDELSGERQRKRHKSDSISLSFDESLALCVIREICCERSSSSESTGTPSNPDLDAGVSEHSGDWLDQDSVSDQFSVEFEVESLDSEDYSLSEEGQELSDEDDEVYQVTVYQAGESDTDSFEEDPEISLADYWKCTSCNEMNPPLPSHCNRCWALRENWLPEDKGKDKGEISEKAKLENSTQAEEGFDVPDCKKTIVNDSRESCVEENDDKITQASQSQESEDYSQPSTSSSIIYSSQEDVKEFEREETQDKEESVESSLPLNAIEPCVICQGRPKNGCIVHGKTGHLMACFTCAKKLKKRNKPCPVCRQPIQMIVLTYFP
ABHD5 PLIN5 PPI = ABHD5-PLIN5 interaction inhibitors, primary screen, cell lysate, split luciferase complementation, luminescence | Perilipin-5 (Homo sapiens) + 1-acylglycerol-3-phosphate O-acyltransferase ABHD5 (Homo … | Split G. princeps luciferase complementation, 4 h | inhibition, % at 4 µM | hit rate 0.78% among 360,000 | AID 602281, 2012;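 active = inhibition above the mean inhibition across every tested compound plus 3 SD, cut at about 22% in these data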;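 note: 0% = DMSO only wells and the 100% control is not disclosed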
CHOP UPR activ = activators of apoptotic CHOP UPR arm, primary screen, cell-based, CHO-CHOP luciferase reporter, luminescence, uHTS; hit rate 0.34% among 330,000; UPR activation; percent of tunicamycin response over DMSO baseline; activation, % at 10 µM; AID 449763, 2010;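 active = at 10 µM dose, activation of 40% or more, normalized to positive control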;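 note: 100% = tunicamycin at 10 µg/mL and 0% = DMSO alone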
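Dosing – one dose, 10 µM in 0.5% DMSO · System – CHO-CHOP cells, stable luciferase reporter of PERK-eIF2a-CHOP signalling · Input – 500 cells/well · Control set – tunicamycin 10 µg/mL final as positive, DMSO-only wells as negative · Timing – 6 h compound treatment, 37 °C · Measure – % activation vs tunicamycin · Technique – luminescence read with Steady-Glo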
Granule exo inh = LAMP-1 surface exposure blockers, TALL-104 cells – cell-based, flow cytometry, MLPCN library, primary screen; inhibition, % at 10 µM; hit rate 0.66% among 360,000; AID 651702, 2012; TALL-104 LAMP-1 surface exposure; cells stimulated with thapsigargin and PMA;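 active = inhibition above about 55%, limit read from the data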
UPR XBP1 act = activators of adaptive XBP1 UPR arm, primary screen, cell-based, CHO-XBP1 luciferase reporter, luminescence, uHTS; IRE1-XBP1 UPR activation; percent of tunicamycin response, DMSO as zero; activation, % at 20 µM; hit rate 0.33% among 330,000; AID 463104, 2010;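 active = versus positive control, 20 µM dose yields 30% or more activation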;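 note: 100% = tunicamycin at 10 µg/mL and 0% = DMSO only wells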
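Material: IRE1-XBP1 luciferase reporter CHO line / Quantity: one thousand reporter cells per well / Buffer or medium: F12 with 10% serum / Compound: 20 µM single concentration, DMSO 1% / Times: 6 h treatment, 37 °C / Detection: Steady-Glo luciferase glow luminescence, 10 min after reagent addition / Benchmarks: tunicamycin high, DMSO low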
Mdm2-MdmX conf = Mdm2-MdmX complex disruptors, retested hits, confirmation, luminescence, single concentration; shares compounds with Mdm2-MdmX inh; Mdm2-MdmX binding, luminescent assay; inhibition, % at 8 µM; hit rate 55% among 10,000; AID 489028, 2010; in the data active = inhibition above about 40%
FLuc counter = full-length luciferase signal inhibition, confirmation, counter-screen for Mdm2/MdmX interaction inhibitor project, cell-based, single concentration, SaOS-2. SaOS-2 full-length luciferase counterscreen, luminescence. inhibition, % at 8 µM. shares compounds with Mdm2-MdmX inh. hit rate 77% among 6,200. AID 504607, 2011;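 active = mean inhibition at 8 µM reaching about 37%, which flags the compound as non-specific, limit read from the data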;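 note: p53-null SaOS-2 cells with luciferase driven by a doxycycline-inducible promoter; compound on cells about two nights before reading with doxycycline added after day one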
* hit, by the source's call; x = no result given. Shown are actives, neighbours in structure and some others; about 4% of the full set was active somewhere.

SMILES	Mdm2-MdmX inh	ABHD5 PLIN5 PPI	CHOP UPR activ	Granule exo inh	UPR XBP1 act	Mdm2-MdmX conf	FLuc counter
CC(=O)c1ccc(OCCCC(=O)NNC(=O)c2ccccn2)cc1	62.8*	0.1	1.8	-11.0	0.9	6.3	x
COc1cc(C(=O)NCCCCCCNC(=O)c2cc(OC)c(OC)c(OC)c2)cc(OC)c1OC	52.4*	3.2	0.4	0.9	-3.3	37.9	x
CC(=O)c1c(C)[nH]c(C(=O)OCC(=O)c2c(N)n(CC(C)C)c(=O)n(C)c2=O)c1C	44.6	0.5	0.0	0.8	-2.8	x	x
COc1ccc(C(=O)/C(C#N)=N/Nc2ccc([N+](=O)[O-])cc2)cc1	89.5*	3.8	2.5	7.9	15.8	91.8*	51.5*
COC(=O)c1ccc2nc(-c3ccc(C)cc3)c(Cc3ccc(C)cc3)n2c1	x	-5.0	x	2.8	x	x	x
CCCCOc1ccc(C(=O)OC(C)CN(C)C)cc1 (stereo not given)	-2.2	4.1	-2.2	1.0	-1.3	x	x
CCCCCCSC1=C(C#N)C(c2ccc(C)o2)CC(=O)N1 (stereo not given)	28.1	-3.8	-0.9	-0.5	-2.6	x	x
CCN(Cc1ccc(NC(C)=O)cc1)CC1CCCN(CCc2cccc(OC)c2)C1 (stereo not given)	16.4	0.5	1.2	50.8	-3.2	x	x
CCC(=O)N1N=C(c2ccc(C)cc2)CC1c1ccco1 (stereo not given)	9.0	-0.9	-0.5	2.1	4.7	x	x
COc1cccc(C(=O)Nc2nc3ccccc3[nH]2)c1	-60.7	-1.0	-5.0	-3.5	-8.1	x	x
Cc1ccc(-n2c(C)c([N+](=O)[O-])c3ccc(O)cc32)cc1	50.0	x	-2.2	x	-2.1	64.6*	10.3
COc1cccc(N2CCN(C(=O)c3ccc(CS(=O)c4ccccc4Cl)o3)CC2)c1 (stereo not given)	70.1*	5.0	0.2	12.7	7.7	50.8*	102.2*
CCOc1ccccc1C=NNC(=O)C(=O)NN=Cc1ccccc1OCC	x	-1.2	x	0.0	x	x	x
CN(C)CCCN(C(=O)c1ccc2ccccc2c1)c1nc2cc3c(cc2s1)OCO3	76.6*	13.1	1.5	29.8	2.8	45.9*	60.9*
Cc1ccccc1/C(N)=N/OC(=O)c1ccc(F)cc1	65.1*	-2.1	3.0	-1.2	-4.8	-2.8	x
O=C(N/N=C/C(Br)=C\c1ccccc1)c1cccs1	-110.8	2.3	1.7	-3.1	2.2	x	x
O=C(NCCN1CCOCC1)c1ccc2c(c1)N(Cc1ccccc1F)C(=O)c1ccccc1S2	13.6	4.8	-2.1	-2.4	0.2	x	x
O=C(COc1ccccc1)N(Cc1cccc(F)c1)C1CCS(=O)(=O)C1 (stereo not given)	28.1	-4.1	1.4	1.5	0.2	x	x
Cc1nnsc1S(=O)(=O)c1ccccc1	3.5	-0.7	0.9	6.8	-4.3	x	x
COc1ccc(C2C(=O)c3ccccc3C2=O)c(OC)c1	-260.6	-2.6	4.0	-2.1	-0.3	x	x
Cc1ccc(S(=O)(=O)n2cc(-c3ccccc3)c3ccccc32)cc1	62.9*	-4.6	-0.9	4.2	4.4	56.5*	82.1*
Cc1ccc(-c2noc(CN3CCC(C(N)=O)CC3)n2)cc1	15.7	-3.5	3.6	-1.3	1.7	x	x
O=C(NC1CCCC1)C(c1ccc(F)cc1)N(Cc1ccccc1Cl)C(=O)CCl (stereo not given)	55.2*	7.5	10.0	3.8	6.5	20.5	x
CC(=O)OCCCNc1cc(Sc2nc3ccccc3s2)c2nonc2c1[N+](=O)[O-]	100.4*	-13.0	-10.3	68.8*	-6.5	76.5*	52.1*
Cc1[nH]nc(-c2ccc(OCc3cnn(-c4ccccc4)c3)c(C)c2O)c1Oc1ccccc1	55.8*	-5.3	-0.5	5.7	29.9	50.9*	52.7*
SMILES	Mdm2-MdmX inh	ABHD5 PLIN5 PPI	CHOP UPR activ	Granule exo inh	UPR XBP1 act	Mdm2-MdmX conf	FLuc counter
CCN1CCN(c2ncc3c(n2)CC(c2cc(OC)c(OC)c(OC)c2)CC3=O)CC1 (stereo not given)	x	1.1	x	1.9	x	x	x
COc1cc2sc(-c3ccccc3OC)c(-c3ccc(OCCN4CCOCC4)cc3)c2cc1OC	60.5*	11.6	1.6	17.6	0.6	9.3	x
Cc1cc(Cl)n2ncc(-c3ccccc3)c2n1	62.7*	7.0	12.5	21.5	8.9	7.5	x
O=C(Nc1nc(NC(=O)c2ccco2)n(-c2ccccc2)n1)c1ccccc1	74.4*	0.5	-0.6	-2.4	4.9	63.6*	45.8*
C=CCn1c(SCC(=O)Nc2cc(C)on2)nc2sc3c(c2c1=O)CCCC3	61.1*	4.3	-1.5	0.7	-0.9	32.7	x
CCCCCCc1cc2cc(/C(N)=N/NC(=O)c3ccncc3)c(=O)oc2cc1O	65.3*	-0.7	2.9	-2.7	-2.1	18.6	x
CCOc1cc(C(=O)O/N=C(\N)c2ccccn2)cc(OCC)c1OCC	76.8*	-0.1	3.4	5.6	2.4	68.0*	85.5*
Cc1cccc(C)c1NC(=O)CN1CCN(CCCC(c2ccc(F)cc2)c2ccc(F)cc2)CC1	60.2*	3.2	7.9	17.6	0.9	43.5*	74.2*
C/C1=C\CCC2C(/C=C(\C)CC1)OC(=O)C2CN1CCCCC1 (stereo not given)	59.8*	3.4	3.8	5.6	0.2	34.8	x
C=CC[C@@H](CC(=O)N(CCO)Cc1ccccc1)C(=O)N[C@@H](COC(=O)[C@@H](CC=C)Cc1ccc(F)cc1)Cc1c[nH]c2ccccc12	76.0*	-7.1	4.3	15.8	-0.9	21.4	x
O=C(Nc1ccccc1[N+](=O)[O-])c1cc2ccccc2nc1Cl	63.6*	-7.4	21.9	-5.5	3.7	-25.9	x
CCOc1cccc(/C=N/NC(=O)c2cc(-c3cccn3C)n[nH]2)c1O	62.9*	-6.2	-0.7	-4.0	-1.7	62.5*	51.6*
COc1ccc(NC(=O)C[C@H]2C(=O)N(C3CCCCC3)C[C@@H]2c2ccccc2)cc1	x	2.7	x	-1.9	x	x	x
C=C(C)COc1ccc(-c2n[nH]c(C)c2-c2ccc(Br)cc2)c(O)c1	86.0*	-18.8	0.4	-2.9	14.0	56.5*	50.8*
CCOC(=O)c1cnc2ccc(C)cc2c1Nc1ccc(N2CCOCC2)cc1	42.3	7.7	1.4	5.1	-1.8	x	x
C=CCn1c(SCC(=O)c2ccc(O)c(O)c2)nnc1-c1cccc(C)c1	30.3	-12.5	34.3	-8.6	5.9	x	x
O=C(Nc1nc2ccccc2[nH]1)c1cccs1	-79.7	-2.7	0.5	-1.6	-0.4	x	x
